Values after ≈ are worked out from the molar mass of the structure shown.
Experiments:
Type in all cases: functional
[1] = test system: Streptococcus pneumoniae; assay: Antimicrobial activity against penicillin-intermediate Streptococcus pneumoniae by agar dilution method
[2] = test system: Streptococcus pneumoniae; assay: Antimicrobial activity against penicillin-resistant Streptococcus pneumoniae by agar dilution method
Procedure, shortened: (§1)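 Agar dilution MIC on Mueller-Hinton agar with 5% sheep blood, inocula 10^4 CFU/spot; amoxicillin-clavulanate combined 1:2; S. pneumoniae ATCC 49619 quality control each run.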

[3] = test system: Streptococcus pneumoniae; assay: Antimicrobial activity against Streptococcus pneumoniae 19A by agar dilution method; procedure, shortened: as §1
[4] = test system: Streptococcus pneumoniae; assay: Antimicrobial activity against penicillin-susceptible Streptococcus pneumoniae by agar dilution method
[5] = test system: Streptococcus pneumoniae; assay: Antimicrobial activity against Streptococcus pneumoniae 2 by time-kill analysis
Procedure, shortened: (§2)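 Time-kill in cation-adjusted Mueller-Hinton broth with 5% lysed horse blood; inocula 5 × 105 to 5 × 10^6 CFU/ml; drugs at MIC, 2× and 4× MIC; 35°C shaking water bath; viable counts at 0, 3, 6, 12, 24 h. Bactericidal = ≥3 log10 CFU/ml (99.9%) drop from original inoculum; 90%/99%/99.9% killing scored per strain.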

[6] = test system: Streptococcus pneumoniae; assay: Antimicrobial activity against Streptococcus pneumoniae 10 by time-kill analysis; procedure, shortened: as §2
[7] = test system: Streptococcus pneumoniae; assay: Antimicrobial activity against Streptococcus pneumoniae 11 by time-kill analysis; procedure, shortened: as §2
[8] = test system: Streptococcus pneumoniae; assay: Antimicrobial activity against Streptococcus pneumoniae 4 by time-kill analysis; procedure, shortened: as §2
[9] = test system: Streptococcus pneumoniae; assay: Antimicrobial activity against Streptococcus pneumoniae 8 by time-kill analysis; procedure, shortened: as §2
[10] = test system: Streptococcus pneumoniae; assay: Antimicrobial activity against Streptococcus pneumoniae 12 by time-kill analysis; procedure, shortened: as §2
[11] = test system: Streptococcus pneumoniae; assay: Antimicrobial activity against Streptococcus pneumoniae 5 by time-kill analysis
Procedure, shortened: as §2, with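 “12 and” for “12,”, “if” for “=”, “reduction” for “drop”, “90% and 99%” for “90%/99%/99.9%”, “also scored.” for “scored per strain.”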

[12] = test system: Streptococcus pneumoniae; assay: Antimicrobial activity against Streptococcus pneumoniae 3 by time-kill analysis; procedure, shortened: as §2
[13] = test system: Streptococcus pneumoniae; assay: Antimicrobial activity against Streptococcus pneumoniae 6 by time-kill analysis; procedure, shortened: as §2
[14] = test system: Streptococcus pneumoniae; assay: Antimicrobial activity against Streptococcus pneumoniae 1 by time-kill analysis
Procedure, shortened: as §2, with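 “12 and” for “12,”, “if” for “=”, “reduction” for “drop”, “90% and 99%” for “90%/99%/99.9%”, “also scored.” for “scored per strain.”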

[15] = test system: Streptococcus pneumoniae; assay: Antimicrobial activity against Streptococcus pneumoniae 7 by time-kill analysis; procedure, shortened: as §2
[16] = test system: Streptococcus pneumoniae; assay: Antimicrobial activity against Streptococcus pneumoniae 9 by time-kill analysis
Procedure, shortened: as §2, with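 “12 and” for “12,”, “if” for “=”, “reduction” for “drop”, “90% and 99%” for “90%/99%/99.9%”, “also scored.” for “scored per strain.”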

[17] = test system: Streptococcus pneumoniae; assay: Antimicrobial activity against Streptococcus pneumoniae isolate 1055 by agar dilution method
[18] = test system: Streptococcus pneumoniae; assay: Antimicrobial activity against Streptococcus pneumoniae isolate 1564 by agar dilution method

C[C@H]1COc2c(N3CCN(C)CC3)c(F)cc3c(=O)c(C(=O)O)cn1c23.C[C@H]1COc2c(N3CCN(C)CC3)c(F)cc3c(=O)c(C(=O)O)cn1c23.O [LEVOFLOXACIN] gave an MIC50 [1] of 1 µg/mL, an MIC90 [1] of 2 µg/mL and an MIC50 [2] of 1 µg/mL. For the same compound, the MIC90 [2] was 4 µg/mL, the MIC50 [3] was 2 µg/mL and the MIC90 [3] was 2 µg/mL. The MIC50 [4] was 1 µg/mL and the MIC90 [4] was 16 µg/mL.
In the case of C[C@@H](O)[C@H]1C(=O)N2C(C(=O)O)=C(S[C@@H]3CN[C@H](C(=O)Nc4cccc(C(=O)O)c4)C3)[C@H](C)[C@H]12 [ERTAPENEM], the MIC [5] is reported as 0.03 µg/mL (≈ 0.0631 µM), the MIC [6] is reported as 0.12 µg/mL (≈ 0.252 µM) and the MIC [7] is reported as 2 µg/mL (≈ 4.21 µM). For the same compound, the MIC [8] was 1 µg/mL (≈ 2.1 µM), the MIC [9] was 1 µg/mL (≈ 2.1 µM) and the MIC [10] was 0.5 µg/mL (≈ 1.05 µM). For the same compound, the MIC [11] was 4 µg/mL (≈ 8.41 µM), the MIC [12] was 0.25 µg/mL (≈ 0.526 µM) and the MIC [13] was 0.12 µg/mL (≈ 0.252 µM). The MIC [14] was 0.03 µg/mL (≈ 0.0631 µM), the MIC [15] was 2 µg/mL (≈ 4.21 µM) and the MIC [16] was 0.12 µg/mL (≈ 0.252 µM).
In the case of COc1c(N2C[C@@H]3CCCN[C@@H]3C2)c(F)cc2c(=O)c(C(=O)O)cn(C3CC3)c12 [MOXIFLOXACIN], the MIC [17] is reported as 4 µg/mL (≈ 9.96 µM), the MIC [8] is reported as 2 µg/mL (≈ 4.98 µM) and the MIC [18] is reported as 0.25 µg/mL (≈ 0.623 µM). It also gave an MIC [14] of 4 µg/mL (≈ 9.96 µM).

Reference: ChEMBL document CHEMBL1649446, “Comparative antipneumococcal activities of sulopenem and other drugs” (2009)
